Experimental data collected from several papers.
Compare with care: the assays were run in different laboratories.
Target: Serine/threonine-protein kinase D1 (PRKD1, Homo sapiens, UniProt Q15139)
Sequence (Q15139 1-912, as in one of the studies): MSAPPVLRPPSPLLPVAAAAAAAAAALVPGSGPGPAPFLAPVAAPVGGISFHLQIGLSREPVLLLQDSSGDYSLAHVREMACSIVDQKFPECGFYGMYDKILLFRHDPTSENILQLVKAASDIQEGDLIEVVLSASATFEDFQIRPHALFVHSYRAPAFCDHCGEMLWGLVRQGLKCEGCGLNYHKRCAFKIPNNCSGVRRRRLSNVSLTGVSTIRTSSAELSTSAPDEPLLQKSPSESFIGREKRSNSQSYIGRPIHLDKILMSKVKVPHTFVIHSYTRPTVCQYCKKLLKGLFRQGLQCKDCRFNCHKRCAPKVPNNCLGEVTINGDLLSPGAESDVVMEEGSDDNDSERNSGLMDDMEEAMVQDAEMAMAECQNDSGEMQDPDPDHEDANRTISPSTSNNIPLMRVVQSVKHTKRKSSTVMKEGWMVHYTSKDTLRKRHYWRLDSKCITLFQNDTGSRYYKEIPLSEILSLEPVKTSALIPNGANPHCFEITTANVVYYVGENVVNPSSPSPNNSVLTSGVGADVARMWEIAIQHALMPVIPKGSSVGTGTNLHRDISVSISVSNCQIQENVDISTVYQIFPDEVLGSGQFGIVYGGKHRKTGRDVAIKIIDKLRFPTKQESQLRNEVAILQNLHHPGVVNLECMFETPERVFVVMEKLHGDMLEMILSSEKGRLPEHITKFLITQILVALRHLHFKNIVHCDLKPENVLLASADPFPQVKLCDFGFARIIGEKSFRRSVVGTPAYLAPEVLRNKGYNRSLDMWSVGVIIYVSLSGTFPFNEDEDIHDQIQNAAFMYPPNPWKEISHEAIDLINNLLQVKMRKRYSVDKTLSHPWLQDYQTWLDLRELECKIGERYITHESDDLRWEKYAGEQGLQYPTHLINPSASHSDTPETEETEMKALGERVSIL

SMILES | assay | conditions | endpoint | result
O=C1NC(=O)c2cc(Nc3ccc(F)cc3)c(Nc3ccc(F)cc3)cc21 | cell-free assay | 0.5 µM | remaining signal | 92.2%
COc1cc2ncnc(Nc3ccc(Oc4ccccc4)cc3C)c2cc1OC | enzyme activity, inhibitor | 1 µM | inhibition | 8%
CCCCNc1ncc2c(-c3ccc(F)cc3)nn(C[C@H]3CC[C@H](N)CC3)c2n1 | target engagement in cells, inhibitor, chemoproteomics | 20 mM | inhibition | 25%
Cc1ncc([N+](=O)[O-])n1C(=NO)c1ccccc1C(F)(F)F | enzyme activity, inhibitor | 10 µM | inhibition | 7.69%
C[C@@H]1CCN(C(=O)CC#N)C[C@@H]1N(C)c1ncnc2[nH]ccc12 | cell-free assay, inhibitor | 0.5 µM | remaining signal | 97.3%
Oc1cccc(-c2nc(N3CCOCC3)c3oc4ncccc4c3n2)c1 | enzyme activity, inhibitor | 10 µM | remaining activity | 120%
COc1cccc2c(NCc3ccccc3)nc(-n3c(N)nc4ccccc43)nc12 | target engagement in cells, inhibitor, chemoproteomics | 20 mM | inhibition | -20.7%
CCCS(=O)(=O)Nc1ccc(F)c(C(=O)c2c[nH]c3ncc(-c4ccc(Cl)cc4)cc23)c1F | enzyme activity, inhibitor | 1 µM | inhibition | < 10%
CCN(CC)CCNC(=O)c1c(C)[nH]c(/C=C2\C(=O)Nc3ccc(F)cc32)c1C | cell-free assay | 0.5 µM | remaining signal | 20%
Nc1ncnc2occ(-c3ccc(NC(=O)Nc4cc(C(F)(F)F)ccc4F)cc3)c12 | cell-free assay, inhibitor | 20 µM | remaining signal | 30%
CCOc1cc(-c2nncn2C)ccc1Nc1ncc2cc(C)nc(NCC(C)(C)C)c2n1 | enzyme activity, inhibitor, FRET | 1 µM | inhibition | 37%
COc1cc(Nc2cnc(C#N)c(O[C@H](C)CN(C)C)n2)ncc1-c1cnn(C)c1 | enzyme activity, inhibitor, radiometric | 1 µM | remaining activity | 106%
CNC(=O)c1cc(Oc2ccc(NC(=O)Nc3ccc(Cl)c(C(F)(F)F)c3)cc2)ccn1 | enzyme activity, inhibitor | 10 µM | inhibition | 13%
Cn1cnc(Br)c1C1=CN(c2ncnc3[nH]cnc23)CCS1 | enzyme activity, inhibitor, radiometric | 50 nM | inhibition | 21.4%
Cc1cc(NC(=O)c2cccc3cc(-c4cccc5[nH]nc(N)c45)ccc23)ccc1F | enzyme activity, inhibitor | 0.1 µM | activity vs control | 76%
CC/C(=N\NC(=O)NCc1cccc(O)c1)c1ccc(O)c(C)c1O | enzyme activity, inhibitor | 0.1 µM | inhibition | -0.2%
O=C(Nc1cnn(-c2csc(C(=O)NC3COC3)c2)c1)Nc1ccccc1Cl | enzyme activity, inhibitor | 5 µM | remaining activity | 114%

SMILES | assay | conditions | endpoint | result
Nc1nc(NC2CCCCC2)sc1C(=O)c1ccccc1 | enzyme activity, inhibitor | 10 µM | remaining activity | 35%
CNC(=O)Nc1ccc2c(c1)[C@@]1(CC2)OC(=O)N(CC(=O)N(Cc2ccc(F)cc2)[C@@H](C)C(F)(F)F)C1=O | cell-free assay, competition with immobilised ligand | 1 µM | remaining binding | 100%
COc1cc(Cl)c(C(=O)N[C@@H](CN[C@H]2CC[C@@H](N)CC2)Cc2ccc(C#N)cc2)cc1-c1ccc(CN[C@H](C)c2ccc(C)cc2)o1 | enzyme activity, inhibitor | 1 µM | remaining activity | 99%
O=C(Nc1ccc(Oc2ccc(F)cc2)cc1)N1CCc2ncccc2[C@H]1c1ccc(F)cc1 | cell-free assay, competition with immobilised ligand | 1 µM | remaining binding | 94%
Cn1cncc1C1=CN(c2ncnc3[nH]cnc23)CCS1 | enzyme activity, inhibitor, radiometric | 50 nM | inhibition | 21.3%
Cc1nc(Cc2cccc(C(F)(F)F)c2)sc1-c1ccc(C(N)=O)nc1 | cell-free assay, competition with immobilised ligand | 1 µM | remaining binding | 93%
Cn1c2ccccc2c2c3c(c4c5ccccc5n(CCC#N)c4c21)CNC3=O | cell-free assay | 0.5 µM | remaining signal | 17.3%
CS(=O)(=O)NCC[C@H](NC(=O)c1cncc2c1cnn2-c1ccc(F)cc1)c1ccnc(S(C)(=O)=O)c1 | cell-free assay, competition with immobilised ligand | 1 µM | remaining binding | 92%
FC(F)c1nc2ccccc2n1-c1nc(N2CCOCC2)nc(N2CCOCC2)n1 | enzyme activity, inhibitor | 10 µM | remaining activity | 96%
O=C(NC[C@@H]1[C@H]2CN(C(=O)OCc3cc(C(F)(F)F)cc(C(F)(F)F)c3)C[C@@H]12)c1ccc2[nH]nnc2c1 | cell-free assay, competition with immobilised ligand | 1 µM | remaining binding | 100%
Cc1ccc(Nc2nccc(N(C)c3ccc4c(C)n(C)nc4c3)n2)cc1S(N)(=O)=O | enzyme activity, inhibitor | 10 µM | inhibition | 23%
Cc1c(NC(=O)c2cc(C(N)=O)nc3cc(F)ccc23)c(C(F)(F)F)nn1Cc1ccc(C(C)(C)C)cc1 | cell-free assay, competition with immobilised ligand | 1 µM | remaining binding | 100%
CC(C)(C)c1nc(-c2cccc(NS(=O)(=O)c3c(F)cccc3F)c2F)c(-c2ccnc(N)n2)s1 | enzyme activity, inhibitor, radiometric | 1 µM | remaining activity | 33%
CCCCN(CCCC)C(=O)CN1C[C@H](c2cc(OC)c3c(c2)OCO3)[C@@H](C(=O)O)[C@@H]1CC(C)(C)CCC | cell-free assay, competition with immobilised ligand | 1 µM | remaining binding | 79.4%
FC(F)(F)Oc1cccc(-c2cnc3ccc(-c4ccncc4)nn23)c1 | enzyme activity, inhibitor, radiometric | 1 µM | activity vs control | 106%
Cc1c(C(=O)O)cc(-c2ccc(C3CCNCC3)cc2)c2ccc(-c3ccc(C(F)(F)F)cc3)cc12 | binding, competition with immobilised ligand | 1 µM | remaining binding | 100%
Cc1ccc(C(=O)NCc2ccsc2)cc1C#Cc1cn(C(C)C)c2ncnc(N)c12 | enzyme activity, inhibitor | 1 µM | activity vs control | 91%
